Experiments:
Assay type in all cases: functional
[1] = organism: Cavia porcellus; test: Partial agonist activity was determined by measuring the % maximum agonist response in guinea pig ileum at 1*10e-6 M concentration of compound
[2] = organism: Mus musculus; test: Partial agonist activity by measuring the % maximum agonist response in mouse vas deferens at 1*10e-6 M concentration of compound
[3] = organism: Mus musculus; test: Tested for the narcotic antagonistic activity by measuring the ratio of the IC50 of the DADLE in the presence and in the absence in mouse vas deferens at 1*10e-7 M
In short: (§1)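 Isolated-tissue antagonism assays: guinea pig ileum (GPI) against ethylketazocine or morphine, with antagonist at 2×10^-8 M; mouse vas deferens (MVD) against DADLE, with antagonist at 1×10^-7 M. The value is the agonist IC50 with antagonist divided by the agonist IC50 without antagonist, both measured in the same preparation, reported ± SE.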

[4] = organism: Cavia porcellus; test: Tested for the narcotic antagonistic activity by measuring the ratio of the IC50 of the ethylketazocine in the presence and in the absence in guinea pig ileum at 2*10e-8M; in short: as §1
[5] = organism: Cavia porcellus; test: Tested for the narcotic antagonistic activity by measuring the ratio of the IC50 of the morphine in the presence and in the absence in guinea pig ileum at 2*10e-8M; in short: as §1
[6] = organism: Cavia porcellus; test: Partial agonist activity was determined by measuring the % maximum agonist response in guinea pig ileum at 3*10e-8 M concentration of compound
[7] = organism: Mus musculus; test: Partial agonist activity by measuring the % maximum agonist response in mouse vas deferens at 1*10e-7 M concentration of compound
[8] = organism: Cavia porcellus; test: Partial agonist activity was determined by measuring the % maximum agonist response in guinea pig ileum at 5*10e-7 M concentration of compound
[9] = organism: Cavia porcellus; test: Partial agonist activity was determined by measuring the % maximum agonist response in guinea pig ileum at 1*10e-8 M concentration of compound

SMILES	Max agonist response [1]	Max agonist response [2]	IC50 ratio [3]	IC50 ratio [4]	IC50 ratio [5]	Max agonist response [6]	Max agonist response [7]	Max agonist response [8]	Max agonist response [9]
COCCOCCOCCN[C@@H]1CC[C@@]2(O)C3Cc4ccc(O)c5c4C2(CCN3CC2CC2)[C@H]1O5 (stereo not given in full)	67%	49%	2.09	1.63	3.45				
Cc1ccc(S(=O)(=O)OCCOCCOCCN[C@@H]2CC[C@@]3(O)C4Cc5ccc(O)c6c5C3(CCN4CC3CC3)[C@H]2O6)cc1 (stereo not given in full)			4.29	3.96	3.78	57%	27%		
Oc1ccc2c3c1O[C@H]1[C@H](NCCOCCOCCOCCOCCOCCN[C@H]4CC[C@]5(O)C6Cc7ccc(O)c8c7C5(CCN6CC5CC5)[C@@H]4O8)CC[C@@]4(O)C(C2)N(CC2CC2)CCC314			30.67	2.61	5.75		26%	60%	
Oc1ccc2c3c1O[C@H]1[C@H](NCCOCCOCCN[C@H]4CC[C@]5(O)C6Cc7ccc(O)c8c7C5(CCN6CC5CC5)[C@@H]4O8)CC[C@@]4(O)C(C2)N(CC2CC2)CCC314			7.17	16.91	3.24		32%		10%

Source: ChEMBL document CHEMBL1122096, “Narcotic antagonistic potency of bivalent ligands which contain beta-naltrexamine. Evidence for bridging between proximal recognition sites” (1982)
